The values below come from ChEMBL document CHEMBL4715707, “Allosteric Indole Amide Inhibitors of p97: Identification of a Novel Probe of the Ubiquitin Pathway” (ACS Med Chem Lett, 2016).

Series [1] deals with T1, Transitional endoplasmic reticulum ATPase (Homo sapiens, UniProt P55072). Kind of series: Inhibition of recombinant human full length Avi-tagged p97 (1 to 806 residues) expressed in Escherichia coli Rosetta 2(DE3) using 20 uM ATP as substrate incubated for 90 mins by ADP-glo assay. Put shortly: (§1)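 ADP-Glo luminescent detection of ADP formed by wild-type p97 ATPase. Enzyme was 20 nM WT p97 (indole amide series) or 10 nM (pyridine indole amide series), with ATP at 20 or 100 μM. n is the number of independent replicates, each run in duplicate or triplicate.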
Target sequence in this assay (P55072 whole entry, the tested form may be a part): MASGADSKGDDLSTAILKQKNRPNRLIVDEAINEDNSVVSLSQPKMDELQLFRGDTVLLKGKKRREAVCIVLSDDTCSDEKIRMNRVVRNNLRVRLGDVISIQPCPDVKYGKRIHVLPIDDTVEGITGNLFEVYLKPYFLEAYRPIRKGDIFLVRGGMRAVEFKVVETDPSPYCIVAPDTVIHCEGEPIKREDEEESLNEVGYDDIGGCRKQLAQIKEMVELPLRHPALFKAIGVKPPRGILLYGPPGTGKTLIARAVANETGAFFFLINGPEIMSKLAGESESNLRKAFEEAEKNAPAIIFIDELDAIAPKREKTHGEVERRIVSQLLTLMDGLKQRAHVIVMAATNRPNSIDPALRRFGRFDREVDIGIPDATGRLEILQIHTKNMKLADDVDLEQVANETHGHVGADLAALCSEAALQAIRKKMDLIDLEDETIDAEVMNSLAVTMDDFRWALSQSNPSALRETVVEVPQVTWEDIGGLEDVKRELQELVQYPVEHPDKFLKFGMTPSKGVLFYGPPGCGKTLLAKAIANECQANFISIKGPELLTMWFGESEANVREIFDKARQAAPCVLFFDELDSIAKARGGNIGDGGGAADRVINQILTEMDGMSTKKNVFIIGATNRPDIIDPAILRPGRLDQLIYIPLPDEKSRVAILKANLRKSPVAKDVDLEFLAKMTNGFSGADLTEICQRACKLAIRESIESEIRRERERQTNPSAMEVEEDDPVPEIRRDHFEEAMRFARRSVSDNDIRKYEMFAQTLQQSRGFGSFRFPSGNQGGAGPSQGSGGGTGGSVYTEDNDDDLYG

The target in series [2] is T1, Transitional endoplasmic reticulum ATPase. Kind of series: Inhibition of recombinant human full length Avi-tagged p97 (1 to 806 residues) expressed in Escherichia coli Rosetta 2(DE3) using 100 uM ATP as substrate incubated for 90 mins by ADP-glo assay. An outline of the steps: as §1
Target sequence in this assay (P55072 whole entry, the tested form may be a part): as above
A short description of series [3]: Aqueous solubility of compound at pH 7. It is filed as physicochemical. Conditions: buffer. An outline of the steps: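 Aqueous solubility determined in PBS at pH 7.4.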
Series [4] deals with T1, Transitional endoplasmic reticulum ATPase. The series is described as follows: Binding affinity to recombinant human full length Avi-tagged p97 (1 to 806 residues) expressed in Escherichia coli Rosetta 2(DE3) assessed as binding constant by SPR analysis. In general terms: In SPR one partner is held on a chip, and binding of the other changes the refractive index at the surface.
Target sequence in this assay (P55072 2-806 limits assumed): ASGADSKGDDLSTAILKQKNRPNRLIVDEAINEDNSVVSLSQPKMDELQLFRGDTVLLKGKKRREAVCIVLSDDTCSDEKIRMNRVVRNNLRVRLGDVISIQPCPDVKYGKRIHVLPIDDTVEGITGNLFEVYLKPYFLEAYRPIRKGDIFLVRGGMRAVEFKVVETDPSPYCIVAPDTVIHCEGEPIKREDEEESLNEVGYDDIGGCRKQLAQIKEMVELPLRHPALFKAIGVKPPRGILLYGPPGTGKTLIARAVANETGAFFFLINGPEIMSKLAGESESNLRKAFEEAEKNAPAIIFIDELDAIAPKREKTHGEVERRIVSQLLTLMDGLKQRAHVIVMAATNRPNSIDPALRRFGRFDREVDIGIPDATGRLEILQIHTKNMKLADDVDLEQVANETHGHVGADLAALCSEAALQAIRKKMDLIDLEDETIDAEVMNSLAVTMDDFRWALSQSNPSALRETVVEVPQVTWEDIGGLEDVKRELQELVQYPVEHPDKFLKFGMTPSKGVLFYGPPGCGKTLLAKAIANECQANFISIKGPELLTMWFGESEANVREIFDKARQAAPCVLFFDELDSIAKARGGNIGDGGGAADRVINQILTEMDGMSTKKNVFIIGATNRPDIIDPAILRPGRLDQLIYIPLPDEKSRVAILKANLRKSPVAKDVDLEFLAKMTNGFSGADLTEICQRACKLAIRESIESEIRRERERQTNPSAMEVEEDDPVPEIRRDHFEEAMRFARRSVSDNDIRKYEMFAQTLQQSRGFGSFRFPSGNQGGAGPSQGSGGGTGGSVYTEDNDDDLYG

Series [5] shares this target. The series is described as follows: Binding affinity to recombinant human full length N-terminal Avi-tagged p97 ND1 domain (1 to 458 residues) expressed in Escherichia coli Rosetta 2(DE3) assessed as binding constant by SPR analysis.
Target sequence in this assay (P55072 2-806 limits assumed): as above
Series [6] has the same target. The series is described as follows: Binding affinity to recombinant human full length C-terminal Avi-tagged p97 D2 domain (461 to 806 residues) expressed in Escherichia coli Rosetta 2(DE3) assessed as binding constant by SPR analysis.
Target sequence in this assay (P55072 2-806 limits assumed): as above
Series [7] shares this target. Kind of series: Inhibition of recombinant human full length Avi-tagged p97 (1 to 806 residues) expressed in Escherichia coli Rosetta 2(DE3) using 5 uM ATP as substrate incubated for 90 mins by ADP-glo assay. An outline of the steps: (§2)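 ATP-dependence of inhibition assessed by determining IC50 at three ATP levels (5, 20 and 100 μM) in the ADP-Glo p97 ATPase assay. Inhibition mode was assigned from the shift in IC50 with increasing ATP.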
Background: In ADP-Glo the light output rises with the ADP produced.
Target sequence in this assay (P55072 whole entry, the tested form may be a part): as the sequence (P55072 whole entry, the tested form may be a part) above

A short description of series [8]: Apparent permeability across apical to basolateral side in MDCK cells. It is filed as ADME, cell-based, Canis lupus familiaris. Particulars: dog. An outline of the steps: (§3)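 Bidirectional permeability measured across MDCK cell monolayers, reported as apparent permeability (Papp) in cm/s for each direction.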
Series [9] can be described thus: Apparent permeability across basolateral to apical side in MDCK cells. It is filed as ADME, cell-based, Canis lupus familiaris. Particulars: dog. An outline of the steps: as §3
A short description of series [10]: Metabolic stability in mouse microsomes assessed as half life. It counts as ADME, Microsome.
Series [11] in a line: Metabolic stability in human microsomes assessed as half life. It is filed as ADME, Microsome.
Series [12] has as its target T1, Transitional endoplasmic reticulum ATPase. Kind of series: Uncompetitive inhibition of recombinant human full length Avi-tagged p97 (1 to 806 residues) expressed in Escherichia coli Rosetta 2(DE3) using 20 uM ATP as substrate incubated for 90 mins by ADP-glo assay based Michaelis-Menten plot analysis. An outline of the steps: as §2
Target sequence in this assay (P55072 whole entry, the tested form may be a part): as above
Series [13] shares this target. Kind of series: Competitive inhibition of recombinant human full length Avi-tagged p97 (1 to 806 residues) expressed in Escherichia coli Rosetta 2(DE3) using 20 uM ATP as substrate incubated for 90 mins by ADP-glo assay based Michaelis-Menten plot analysis.
Target sequence in this assay (P55072 whole entry, the tested form may be a part): as above

Values after ≈ are worked out from the molar mass of the structure shown. Active and inactive are the calls of the source. The calls are words filed in the database; no cut-off is given here.

Broadly, the IC50 is the midpoint of a concentration-inhibition curve. In general, solubility refers to the concentration that dissolves in the medium under given conditions. A low value points to little dissolved substance. Broadly, the Papp A→B is the apparent permeability from the apical to the basolateral side of a cell layer. Broadly, the Papp B→A is how fast a substance crosses the layer from the basolateral side. Broadly, the half-life is the time in which the quantity being followed falls by half. The term Ki denotes the dissociation constant of the complex between target and ligand, obtained from inhibition or displacement.

As to `Cc1cc2cc(NC(=O)c3cnccn3)ccc2[nH]1`, the IC50 in [1] was greater than 50 µM.
For `Cc1cc2cc(NC(=O)c3nccnc3N)ccc2n1C`, the IC50 in series [2] is greater than 50 µM.
`Cc1cc2cc(NC(=O)c3nccnc3N)ccc2[nH]1` came in with a solubility in [3] of 56 µM (≈ 15 µg/mL). Moreover, the Kdiss in [4] was 9.1 µM. The result in series [5] was inactive. The result in [6] was Active. The 50% inhibitory concentration (IC50) in [7] worked out at 26 µM; in [1] it was 11.5 µM; in series [2], 3.5 µM.
In the case of `Cc1cc2cc(NC(=O)c3ncccc3N)ccc2[nH]1`, the IC50 in series [1] is greater than 50 µM.
The same measure, in the same setting: then `Nc1nccnc1C(=O)Nc1ccc2[nH]ccc2c1`, with greater than 50 µM.
With `CCc1cc2cc(NC(=O)c3nccnc3N)ccc2[nH]1`, the IC50 in series [2] came to 13 µM.
In the case of `Cc1cc2cc(NC(=O)c3cccnc3N)ccc2[nH]1`, the concentration in solution in series [3] (solubility) came to 330 µM (≈ 87.9 µg/mL). Besides, the values for the IC50 in series [1] and in [2] were 2.6 µM and 0.5 µM, respectively. Moreover, the Papp A→B in series [8] was found to be 710 nm/s. Also, in series [9], the Papp B→A was determined as 460 nm/s. Further, the half-life in series [10] is 5 min; in series [11], greater than 60 min. The values for the Ki in [12] and in [13] were 0.74 µM and 3.5 µM, respectively.
Turning to `Cc1[nH]c2ccc(NC(=O)c3nccnc3N)cc2c1C`, in [1], the IC50 was greater than 50 µM.
